Results: ChEMBL document CHEMBL1932932, “Natural product libraries to accelerate the high-throughput discovery of therapeutic leads” (J Nat Prod, 2011)
Converted amounts (≈) assume the structure as drawn. The source made the active and inactive calls. The rule behind the calls is not given here.

Columns and labels:
RAW264.7 [1] = assay: Cytotoxicity against mouse RAW264.7 cells assessed as cell viability […] by MTT assay; assay type: functional; conditions: in the assay text read “20 hrs” for “24 hrs”
Method in brief: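 MTT test on extracts at 10 µg/mL and library fractions at 20 µg/mL, dissolved in DMSO. RAW264.7 cells were exposed for 20 h. MTT was then added for 2 h, the medium removed, formazan dissolved in DMSO, and absorbance read at 570 nm.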

HeLa [2] = assay: Stabilization of microtubule in human HeLa cells at 20 ug/ml after 24 hrs by Hoechst staining-based fluorescence microscopic analysis; assay type: functional, cell-based
HeLa [3] = assay: Induction of microfilament disruption in human HeLa cells at 20 ug/ml after 24 hrs by Hoechst staining-based fluorescence microscopic analysis; assay type: functional, cell-based
Method in brief: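 HeLa cells (1500/well, 384-well) were seeded and incubated overnight at 37 °C, 5% CO2, then samples were pin-transferred. After 24 h cells were fixed in 4% formaldehyde for 20 min, permeabilised with 0.5% Triton X-100 for 10 min and blocked with 2% BSA. Actin was stained with rhodamine-phalloidin and DNA with Hoechst 33342. Images were taken by automated fluorescence microscopy at 10×.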

[4] = test system: Trypanosoma brucei brucei; assay: Antitrypanosomal activity against Trypanosoma brucei brucei clone 427-221a assessed as growth inhibition after 40 hrs by ATP-bioluminescence assay; assay type: functional, organism-based
Method in brief: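 Bloodstream-form parasites (1×10^4/well) were grown in HMI-9 with 10% FBS, 10% Serum Plus and penicillin/streptomycin at 37 °C, 5% CO2. Samples were tested at 12.5 and 1.25 µg/mL, or serially diluted 25–0.001 µg/mL for IC50, at 0.5% final DMSO. Incubation was 40 h. ATP was read by CellTiter-Glo. Log10 signals were converted to % inhibition against 0.5% DMSO and 50 µM thimerosal controls, and curves were fitted.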

MDA-MB-435 = assay: Antiproliferative activity against human MDA-MB-435 cells assessed as cell viability after 96 hrs by CellTiter-Glo luminescence assay; assay type: functional, cell-based; conditions: MDA-MB-435, 96 h
Method in brief: (§1)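 Cells grown in 96-well plates with no compound or continuous exposure to 1.5–50 000 nM for 96 h. Growth was read by CellTiter-Glo luminescence. IC50 is the concentration giving 50% growth inhibition versus untreated cells. Two separate replicate experiments were run.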

HT-29 = assay: Antiproliferative activity against human HT-29 cells assessed as cell viability after 96 hrs by CellTiter-Glo luminescence assay; assay type: functional, cell-based; conditions: HT-29, 96 h; method in brief: as §1
[5] = Antiproliferative activity against human H522-T1 cells assessed as cell viability after 96 hrs by CellTiter-Glo luminescence assay; assay type: functional, cell-based; conditions: H522-T1, 96 h; method in brief: as §1
U-937 = assay: Antiproliferative activity against human U937 cells assessed as cell viability after 96 hrs by CellTiter-Glo luminescence assay; assay type: functional, cell-based; conditions: U-937, 96 h; method in brief: as §1
PC-3 = assay: Cytotoxicity against human PC3 cells assessed as cell viability at 10 uM after 24 hrs by MTT assay; assay type: functional, cell-based
RAW264.7 [6] = assay: Cytotoxicity against mouse RAW264.7 cells assessed as cell viability at 10 uM after 20 hrs by MTT assay

SMILES	Activity (RAW264.7 [1]) [µM]	Activity (HeLa [2])	Activity (HeLa [3])	IC50 [4] [µg/mL]	IC50 (MDA-MB-435) [µg/mL]	IC50 (HT-29) [µg/mL]	IC50 [5] [µg/mL]	IC50 (U-937) [µg/mL]	Activity (PC-3)	Activity (RAW264.7 [6])
C[C@]12CCC[C@](C)(C(=O)O)[C@@H]1CC[C@@]1(C)c3cocc3CC[C@H]21	>90									
C=C1C[C@H](C)C[C@@H]2CC=C[C@@H](C/C=C\C(=O)O[C@H]([C@@H](O)/C=C/[C@@H]3CC(C)=CCO3)C[C@@H]3O[C@H]3[C@@H](O)C1)O2 [FIJIANOLIDE B]		inactive	Active	0.08 (≈ 0.155 µM)	0.002 (≈ 0.00389 µM)	0.003 (≈ 0.00583 µM)	0.002 (≈ 0.00389 µM)	0.003 (≈ 0.00583 µM)		
C[C@H]1CCC[C@]2(C)C(=O)[C@H](C(O)C(=O)O)CC[C@]12C (some centres undefined) [AIGNOPSANOIC ACID B]		inactive	inactive	> 10	> 2.5	> 2.5	> 2.5	> 2.5		
C/C1=C/C(=O)O[C@@H]2C[C@@H](CC[C@H](C)/C=C\C(=O)CCC1)O[C@@](O)([C@@H]1CSC(=O)N1)C2		inactive	inactive	3.6 (≈ 8.23 µM)	> 2.5	> 2.5	> 2.5	> 2.5		
CCCCCCC(C)CCCCCCCCCOC[C@H](O)COC1[C@@H](O)[C@H](O)[C@@H](O)[C@@H]1O (some centres undefined) [SACROTRIDE A]		inactive	inactive	> 10	> 2.5	> 2.5	> 2.5	> 2.5		
C=CC/C=C\Cc1csc(C(C)(C)[C@H](O)C/C=C\C(=C)CCNC(=O)OC)n1 [MYCOTHIAZOLE]		inactive	inactive	6.7 (≈ 16.6 µM)	1 (≈ 2.47 µM)	0.7 (≈ 1.73 µM)	1 (≈ 2.47 µM)	0.01 (≈ 0.0247 µM)		
C/C1=C/C(=O)O[C@@H]2C[C@@H](CC[C@H](C)/C=C\CC(=O)CC1)O[C@@](O)([C@@H]1CSC(=O)N1)C2 [LATRUNCULONE B]		Active	inactive	1 (≈ 2.29 µM)	> 2.5	0.8 (≈ 1.83 µM)	0.8 (≈ 1.83 µM)	1.18 (≈ 2.7 µM)		
COC(CC1=CC[C@]2(C)[C@@H](C)CCC[C@]2(C)C1=O)OC [AIGNOPSANE KETAL]		inactive	inactive	> 10	> 2.5	> 2.5	> 2.5	> 2.5		
C=C1C[C@H](C)C[C@@H]2CC=C[C@@H](C/C=C\C(=O)O[C@H]3C[C@@H](O[C@H]3/C=C/[C@@H]3CC(C)=CC(=O)O3)[C@@H](O)[C@@H](O)C1)O2 [FIIJIANOLIDE D]		inactive	Active	1.4 (≈ 2.65 µM)	> 2.5	> 2.5	> 2.5	> 2.5		
C/C1=C/C(=O)O[C@@H]2C[C@@H](CC[C@H](C)/C=C\C=C\CC1)O[C@@](O)([C@@H]1CSC(=O)N1)C2 [LATRUNCULIN A]		Active	inactive	1.2 (≈ 2.85 µM)	0.04 (≈ 0.0949 µM)	0.08 (≈ 0.19 µM)	0.06 (≈ 0.142 µM)	0.07 (≈ 0.166 µM)		
C/C1=C/C(=O)O[C@@H]2C[C@@H](CC[C@H](C)/C=C\[C@H](O)[C@@H](O)CC1)O[C@@](O)([C@@H]1CSC(=O)N1)C2 [LATRUNCULOL A]		Active	inactive	0.09 (≈ 0.198 µM)	> 2.5	0.65 (≈ 1.43 µM)	0.76 (≈ 1.67 µM)	0.31 (≈ 0.68 µM)		
C/C(=C/C(=O)O)CC/C=C/C=C\[C@@H](C)CC[C@@H](O)CCCC(=O)c1csc(=O)[nH]1 [APO LATRUNCULIN T]		inactive	inactive	4.8 (≈ 11.4 µM)	> 2.5	> 2.5	> 2.5	> 2.5		
C=C1C[C@H](C)C[C@@H]2CC=C[C@@H](C/C=C\C(=O)O[C@H]3C[C@@H](O[C@@]3(/C=C/[C@@H]3CC(C)=CCO3)OC)[C@@H](O)[C@@H](O)C1)O2			Active	> 10	> 2.5	> 2.5	> 2.5	> 2.5		
CO[C@H]1/C=C\[C@@H](C)CC[C@@H]2C[C@H](C[C@](O)([C@@H]3CSC(=O)N3)O2)OC(=O)/C=C(/C)CC[C@@H]1O [LATRUNCULOL B]		Active	inactive	2 (≈ 4.26 µM)	> 2.5	> 2.5	> 2.5	> 2.5		
COc1cccc2c1C(=O)c1c(O)c3c(c(O)c1C2=O)C[C@@](O)(C(=O)CO)C[C@@H]3O[C@H]1C[C@H](N)[C@H](O)[C@H](C)O1									Active	Active
COC(=O)/C=C1/CC[C@]2(C)[C@@H](C)CCC[C@]2(C)C1=O [METHYL AIGNOPSANOATE]		inactive	inactive	> 10	> 2.5	> 2.5	> 2.5	> 2.5		
C=C1C[C@H](C)C[C@@H]2CC=C[C@@H](C/C=C\C(=O)O[C@H]3C[C@@H](O[C@H]3/C=C/[C@@H]3CC(C)=CCO3)[C@@H](O)[C@@H](O)C1)O2 [FIJIANOLIDE A]		inactive	Active	1.4 (≈ 2.72 µM)	0.02 (≈ 0.0389 µM)	0.04 (≈ 0.0777 µM)	0.02 (≈ 0.0389 µM)	0.03 (≈ 0.0583 µM)		
C[C@H]1CCC[C@]2(C)C(=O)/C(=C\C(=O)O)CC[C@]12C [AIGNOPSANOIC ACID A]		inactive	inactive	6.5 (≈ 26 µM)	> 2.5	> 2.5	> 2.5	> 2.5		
